According to ChEMBL document CHEMBL4602735, “Discovery of (1H-Pyrazolo[3,4-c]pyridin-5-yl)sulfonamide Analogues as Hepatitis B Virus Capsid Assembly Modulators by Conformation Constraint” (J Med Chem, 2020):
Activity calls are given as the source filed them. The calls are words filed in the database; no cut-off is given here.

Columns and labels:
Hepatitis B virus [1] = assay: Inhibition of HBsAg secretion in HBV infected human HepAD38 cells at 2 uM for 4 days by ELISA; assay type: functional, organism-based
How it was run: (§1)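 HepAD38 or HepG2.2.15 cells were treated at 2 µM for 4 days, with medium replaced every 2 days. Intracellular and extracellular DNA and RNA were quantified by qPCR or qRT-PCR, and HBeAg and HBsAg by ELISA. Results were compared with DMSO vehicle as mean ± SD, using a two-tailed t-test.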

Hepatitis B virus [2] = assay: Antiviral activity against HBV infected in human HepAD38 cells assessed as inhibition of intracellular viral RNA accumulation at 2 uM for 4 days by qPCR or qRT-PCR relative to control; assay type: functional, organism-based; how it was run: as §1
Hepatitis B virus [3] = assay: Inhibition of HBeAg secretion in HBV infected human HepG2.2.15 cells at 2 uM for 4 days by ELISA relative to control; assay type: functional, organism-based; settings: HepG2 2.2.15; how it was run: as §1
Hepatitis B virus [4] = assay: Antiviral activity against HBV infected in human HepAD38 cells assessed as inhibition of intracellular viral DNA accumulation at 2 uM for 4 days by qPCR or qRT-PCR relative to control; assay type: functional, organism-based; how it was run: as §1
Hepatitis B virus [5] = assay: Antiviral activity against HBV infected in human HepAD38 cells assessed as reduction in viral DNA levels incubated for 6 days by PCR analysis; assay type: functional, organism-based; settings: HePAD38, 144 h
Hepatitis B virus [6] = assay: Antiviral activity against HBV infected in human HepG2.2.15 cells assessed as inhibition of intracellular viral DNA accumulation at 2 uM for 4 days by qPCR or qRT-PCR relative to control; assay type: functional, organism-based; settings: HepG2 2.2.15; how it was run: as §1
Hepatitis B virus [7] = assay: Antiviral activity against multidrug-resistant HBV infected in human HepG2.1403F cells assessed as reduction in viral replication incubated for 6 days by PCR analysis; assay type: functional, organism-based; settings: 144 h
How it was run: (§2)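 Wild-type HBV replication measured in HepAD38 and HepG2.2.15 cells, lamivudine/entecavir-resistant HBV in HepG2.A64 cells (rtL180M+rtT184L+rtM204V) and multidrug-resistant HBV in HepG2.1403F cells (rtL180M+rtM204V+rtS202G+rtN236T). Read-out is reduction of HBV DNA. EC50 is reported as mean ± SD.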

Hepatitis B virus [8] = assay: Antiviral activity against HBV infected in human HepG2.A64 cells containing reverse transcriptase L180M/T184L/M204V mutant assessed as reduction in viral replication incubated for 6 days by PCR analysis; assay type: functional, organism-based; settings: HepG2.A64, 144 h; how it was run: as §2
Hepatitis B virus [9] = assay: Antiviral activity against HBV infected in human HepG2.2.15 cells assessed as reduction in viral DNA levels incubated for 6 days by PCR analysis; assay type: functional, organism-based; settings: HepG2 2.2.15, 144 h
Hepatitis B virus [10] = assay: Inhibition of HBsAg secretion in HBV infected human HepG2.2.15 cells at 2 uM for 4 days by ELISA; assay type: functional, organism-based; settings: HepG2 2.2.15; how it was run: as §1
Hepatitis B virus [11] = assay: Antiviral activity against HBV infected in human HepAD38 cells assessed as inhibition of intracellular total viral RNA accumulation at 2 uM for 4 days by qPCR or qRT-PCR relative to control; assay type: functional; how it was run: as §1
[12] = Solubility in water at 1 mg at 25 degC by HPLC analysis; assay type: physicochemical
How it was run: (§3)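 Solubility determined in water or 0.067 M phosphate buffer at pH 5.8, 6.8 and 7.4. Values are reported in mg/mL; ND means below the detection limit.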

[13] = Solubility in pH 6.8 phosphate buffer at 1 mg at 25 degC by HPLC analysis; assay type: physicochemical; settings: BLD = below limit of detection; how it was run: as §3
[14] = Solubility in pH 5.8 phosphate buffer at 1 mg at 25 degC by HPLC analysis; assay type: physicochemical; how it was run: as §3
[15] = Cytotoxicity in human HepAD38 cells assessed as induction of cell killing; assay type: cell-based
[16] = Selectivity index, ratio of CC50 for cytotoxicity in human HepAD38 cells assessed as induction of cell killing to EC50 for antiviral activity against HBV infected in human HepAD38 cells assessed as reduction in viral DNA levels incubated for 6 days by PCR analysis; assay type: toxicity, cell-based; settings: read-out: Ratio CC50/EC50
Hepatitis B virus [17] = assay: Induction of capsid assembly of recombinant HBV core protein 149 (1 to 149 residues) at 10 uM incubated overnight by SEC analysis
How it was run: (§4)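 Core protein N-terminal domain Cp149 (aa 1-149, 5 μM) incubated with compound (10 μM) or DMSO overnight at 37 °C in 150 mM NaCl, 50 mM HEPES, pH 7.4. Assembly is read by EM and by size-exclusion chromatography. In SEC, capsids elute early (about 1.08 mL) and dimers late (about 1.97 mL). Peak AUCs and the capsid/dimer AUC ratio are calculated.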

Hepatitis B virus [18] = assay: Induction of capsid assembly of recombinant HBV core protein 149 (1 to 149 residues) at 10 uM incubated overnight by electron microscopy; how it was run: as §4
Hepatitis B virus [19] = assay: Induction of capsid assembly of recombinant HBV core protein 149 (1 to 149 residues) assessed as Cp dimer peak AUC at 10 uM incubated overnight by UV detector based analysis (reference value: 1.63); how it was run: as §4
Hepatitis B virus [20] = assay: Induction of capsid assembly of recombinant HBV core protein 149 (1 to 149 residues) assessed as capsid peak AUC at 10 uM incubated overnight by UV detector based analysis (reference value: 0.96); how it was run: as §4
Hepatitis B virus [21] = assay: Induction of capsid assembly of recombinant HBV core protein 149 (1 to 149 residues) assessed as capsid peak AUC/Cp dimer peak AUC at 10 uM incubated overnight by UV detector based analysis (reference value: 0.59); how it was run: as §4
[22] = Intrinsic clearance in mouse liver microsomes; assay type: ADME, Microsome; settings: read-out: CLH
[23] = Intrinsic clearance in human liver microsomes; assay type: ADME, Microsome; settings: read-out: CLH
[24] = Stability in pH 5.8 buffer assessed as compound remaining level at 37 degC by HPLC analysis; assay type: physicochemical
How it was run: (§5)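 Prodrug incubated in buffer (0.1 M HCl, pH 5.8, 6.8 or 7.4) at 37 °C; percent of compound remaining determined by HPLC; remaining percentage reported after 3 h, stability meaning no hydrolysis after 2 h.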

[25] = Half life in mouse plasma by HPLC analysis; assay type: ADME, cell-free
How it was run: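 Prodrug incubated in plasma at 37 °C, with percent remaining determined by HPLC to derive half-life.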

[26] = Stability in pH 7.4 buffer assessed as compound remaining level at 37 degC by HPLC analysis; assay type: physicochemical; how it was run: as §5
[27] = Stability in pH 6.8 buffer assessed as compound remaining level at 37 degC by HPLC analysis; assay type: physicochemical; how it was run: as §5

| SMILES | EC50 (Hepatitis B virus [5]) [nM] | CC50 [15] [nM] | selectivity ratio at 144 h [16] | also measured |
| --- | --- | --- | --- | --- |
| CCOC(=O)C1=C(CN2CCOCC2)NC(c2nccs2)=NC1c1ccc(F)cc1Br (stereo not given) | 13 | – | – | inhibition (Hepatitis B virus [1]): inactive; inhibition (Hepatitis B virus [2]): Active; inhibition (Hepatitis B virus [3]): Active; inhibition (Hepatitis B virus [4]): Active; inhibition (Hepatitis B virus [6]): Active; EC50 (Hepatitis B virus [7]): 42 nM; EC50 (Hepatitis B virus [8]): 6.3 nM; EC50 (Hepatitis B virus [9]): 6.6 nM; inhibition (Hepatitis B virus [10]): inactive; inhibition (Hepatitis B virus [11]): Active |
| Cc1cc(Nc2nn(C3CC3)c3cnc(S(=O)(=O)N4CCC(OC(=O)CN(C)C)CC4)cc23)ccc1F.O=C(O)/C=C\C(=O)O | – | – | – | solubility [12]: 4200 µg/mL; solubility [13]: Bld; solubility [14]: 7930 µg/mL |
| O=S(=O)(c1cc2c(Nc3ccc(F)c(F)c3)nn(C3CC3)c2cn1)N1CCC(O)CC1 | 250 | > 100000 | > 400 | – |
| Cc1cc(Nc2nn(CCF)c3ccc(S(=O)(=O)N4CCOCC4)cc23)ccc1F | 410 | > 100000 | > 244 | – |
| O=S(=O)(c1ccc2c(c1)c(Nc1ccc(F)c(C(F)F)c1)nn2C1CC1)N1CCOCC1 | 120 | 50000 | 417 | – |
| O=S(=O)(c1cc2c(Nc3ccc(F)c(F)c3)nn(C3CC3)c2cn1)N1CCOCC1 | 220 | > 100000 | > 454 | – |
| O=S(=O)(c1ccc2c(c1)c(Nc1cc(F)c(F)c(F)c1)nn2C1CC1)N1CCC(O)CC1 | 270 | 100000 | – | Activity (Hepatitis B virus [17]): Active; Activity (Hepatitis B virus [18]): Active; AUC (Hepatitis B virus [19]): 0.39; AUC (Hepatitis B virus [20]): 0.56; AUC (Hepatitis B virus [21]): 1.43 |
| Cc1cc(Nc2nn(C3CC3)c3cnc(S(=O)(=O)N4CCOCC4)cc23)ccc1F | 42 | > 100000 | – | microsomal CLint [22]: 53.5 µL/min/mg; microsomal CLint [23]: 38 µL/min/mg |
| O=S(=O)(c1ccc2c(c1)c(Nc1ccc(F)cc1)nn2C1CC1)N1CCCC(O)C1 (stereo not given) | 250 | 19100 | 76.2 | – |
| O=S(=O)(c1ccc2c(c1)c(Nc1ccc(F)c(C3CC3)c1)nn2C1CC1)N1CCC(O)CC1 | 680 | 5860 | 8.6 | – |
| Cc1cc(Nc2nn(C3CC3)c3cnc(S(=O)(=O)N4CCC(OC(=O)CN)CC4)cc23)ccc1F.O=C(O)C(F)(F)F | – | – | – | Stability [24]: 88.3%; half-life [25]: 1.29 h; Stability [26]: 74.2%; Stability [27]: 67.6% |
| O=S(=O)(c1ccc2c(c1)c(Nc1ccc(F)c(F)c1)nn2C1CC1)N1CCC(O)CC1 | 120 | 75000 | 625 | – |
